The nature of the assay: Vasorelaxant activity in Wistar rat thoracic aortic ring precontracted with norepinephrine hydrochloride. The format is functional. As to conditions: Thoracic aorta. The gist of the method: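 Isolated rat thoracic aortic rings held at 2 g resting tension for 2 h. Contraction to norepinephrine hydrochloride (10^-6 M) measured before and after exposure to increasing concentrations of compound. Compounds dissolved in DMSO as a 0.01 M stock. DMSO-alone controls run at matching concentrations. Doxazosin mesylate served as reference standard.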

Counter-ions that a name gives are not always drawn.

For orientation: IC50 means the concentration at which inhibition is half-maximal. The low end stands for greater potency in that assay, the high end for weaker potency in that assay. As to `COc1ccccc1-c1ccc(-n2ccnc2)nn1`, inhibition was half-maximal at 205 µM (IC50).
As for `COc1ccc(/C=N/Nc2ccc(-c3ccc(Cl)cc3)nn2)c(OC)c1`, the figure is 205 µM.
The figure for `N#Cc1cnn(-c2ccc(-c3ccc(Cl)cc3)nn2)c1N` is 310 µM; for `COc1ccccc1-c1ccc(N2CCCC2)nn1` it is 284 µM; for `COc1ccccc1-c1ccc(NN)nn1` it is 279 µM.
The figure for `CCOC(=O)c1cnn(-c2ccc(-c3ccccc3OC)nn2)c1N` is 225 µM.
For the molecule `COc1ccc(/C=N/Nc2ccc(-c3ccccc3OC)nn2)cc1`, 200 µM corresponded to half-maximal inhibition (IC50).
The figure for `COc1ccc(-c2ccc(-n3ccnc3)nn2)cc1` is 259 µM.
As for `N#Cc1cnn(-c2ccc(-c3ccccc3)nn2)c1N`, the figure is 287 µM; as for `c1ccc(-c2ccc(N3CCCC3)nn2)cc1`, 235 µM; as for `COc1ccccc1-c1ccc(-n2nc(C)cc2C)nn1`, 299 µM.
As for `Clc1ccc(-c2ccc(N3CCCC3)nn2)cc1`, the figure is 300 µM; as for `COc1ccc(-c2ccc(NN)nn2)cc1`, 235 µM.
Molecule `CCOC(=O)c1cnn(-c2ccc(-c3ccccc3)nn2)c1N` had an IC50 of 254 µM.
As for `COc1cc(/C=N/Nc2ccc(-c3ccc(Cl)cc3)nn2)cc(OC)c1OC`, the figure is 255 µM.
The figure for `NNc1ccc(-c2ccccc2)nn1` is 206 µM; for `COc1ccccc1-c1ccc(NNC(=O)NC2CCCCC2)nn1` it is 266 µM.
As for `CCOC(=O)c1cnn(-c2ccc(-c3ccc(Cl)cc3)nn2)c1N`, the figure is 230 µM; as for `O=C(NNc1ccc(-c2ccc(Cl)cc2)nn1)Nc1ccccc1`, 207 µM; as for `Clc1ccc(-c2ccc(-n3ccnc3)nn2)cc1`, 255 µM.
`CCOC(=O)c1cnn(-c2ccc(-c3ccc(OC)cc3)nn2)c1N`: it took 216 µM to reach half-maximal inhibition (IC50).
Take `COc1ccc(/C=N/Nc2ccc(-c3ccccc3OC)nn2)c(OC)c1`: the IC50 came to 259 µM. The IC50 values of the last two molecules are within 1.5-fold of each other.
For the molecule `NNc1ccc(-c2ccc(Cl)cc2)nn1`, the IC50 turned out to be 275 µM. The IC50 values of the last two molecules are within 1.5-fold of each other.
As for `COc1ccccc1-c1ccc(N/N=C/c2ccc(C(F)(F)F)cc2)nn1`, the figure is 248 µM; as for `O=C(NNc1ccc(-c2ccc(Cl)cc2)nn1)NC1CCCCC1`, 177 µM.
For the molecule `COc1ccccc1-c1ccc(-n2ncc(C#N)c2N)nn1`, the IC50 was determined as 316 µM.
The figure for `COc1ccc(-c2ccc(-n3ncc(C#N)c3N)nn2)cc1` is 260 µM.
The figure for `Cc1cc(C)n(-c2ccc(-c3ccccc3)nn2)n1` is 198 µM; for `Cc1cc(C)n(-c2ccc(-c3ccc(Cl)cc3)nn2)n1` it is 213 µM; for `FC(F)(F)c1ccc(/C=N/Nc2ccc(-c3ccc(Cl)cc3)nn2)cc1` it is 209 µM.
As for `COc1ccc(-c2ccc(-n3nc(C)cc3C)nn2)cc1`, the figure is 323 µM; as for `c1ccc(-c2ccc(-n3ccnc3)nn2)cc1`, 273 µM.
On to `COc1ccc(/C=N/Nc2ccc(-c3ccc(Cl)cc3)nn2)cc1`, for which the IC50 was 217 µM.
The figure for `COc1ccccc1-c1ccc(N/N=C/c2cc(OC)c(OC)c(OC)c2)nn1` is 221 µM.
On to `COc1cc2nc(N3CCN(C(=O)C4COc5ccccc5O4)CC3)nc(N)c2cc1OC` (stereo not given) [DOXAZOSIN MESYLATE], for which 226 µM corresponded to half-maximal inhibition (IC50).
